Bioassay records: PubChem, several laboratories
In the library only some 1.2% were active in any assay of this set; here they are far more common.
FN deposition inh: fibronectin deposition inhibition; AH1F fibroblasts, Alexa488-fibronectin deposition fluorescence, overnight; inhibition, % at 12.6 µM; hit rate 0.086% among 350,000; AID 743247;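 active means mean inhibition across replicates of 30% or more, regardless of how many single replicates reach that level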;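 further: positive control wells lacked labelled fibronectin entirely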
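Schedule: 1 h cell adhesion before compound, then overnight fibronectin incubation; test system: AH1F fibroblast monolayer depositing Alexa488-labelled fibronectin into matrix; quantity: 10000 AH1F cells per well; probe or stimulus: fluorescent fibronectin at 24 nM final; signal: fluorescence, ex 485 nm, em 525 nm; evaluation: percent inhibition as loss of matrix-bound fibronectin fluorescence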
ABHD5-PLIN5 inh: blocks binding of human ABHD5 to perilipin-5 | hit rate 0.78% among 360,000 | Split G. princeps luciferase complementation, luminescence, 4 h | Q00G26+Q8WTS1 | inhibition, % at 4 µM;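 active means inhibition above the mean inhibition across every tested compound plus 3 SD, cut at about 22% in these data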;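 further: 0% = DMSO only wells and the 100% control is not disclosed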
APOBEC3G inh: blocks human APOBEC3G single-stranded DNA deamination. inhibition, % at 20 µM. recombinant A3G, ssDNA deamination FAM/TAMRA fluorescence. hit rate 0.28% among 330,000. AID 493012;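 active means inhibition of at least 40% at 20 µM, with no more than 30% in the related APOBEC3A deaminase screen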;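 further: plate controls were DMSO wells with A3G for no effect and wells lacking A3G enzyme for full effect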
Target sequence (Q9HC16 whole entry, looked up): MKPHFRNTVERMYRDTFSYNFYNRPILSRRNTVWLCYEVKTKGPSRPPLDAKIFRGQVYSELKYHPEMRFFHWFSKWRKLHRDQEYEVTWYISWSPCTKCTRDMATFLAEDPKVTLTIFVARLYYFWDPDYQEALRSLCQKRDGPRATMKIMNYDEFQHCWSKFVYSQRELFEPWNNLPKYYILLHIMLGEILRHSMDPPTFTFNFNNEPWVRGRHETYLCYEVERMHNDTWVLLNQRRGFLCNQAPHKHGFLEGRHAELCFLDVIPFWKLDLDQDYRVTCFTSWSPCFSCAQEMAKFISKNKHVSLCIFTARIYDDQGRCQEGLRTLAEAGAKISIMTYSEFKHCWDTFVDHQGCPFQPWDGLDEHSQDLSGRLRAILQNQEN
APOBEC3A inh: blocks human APOBEC3A ssDNA deamination; P31941; AID 493011; inhibition, % at 20 µM; hit rate 0.41% among 330,000; recombinant A3A, FAM/TAMRA ssDNA deamination fluorescence;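 active means at least 40% inhibition at 20 µM here, with at most 30% in a related deaminase screen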;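 further: plate controls were A3A with DMSO for no effect and wells lacking A3A enzyme for full effect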
Target sequence (P31941 whole entry, looked up): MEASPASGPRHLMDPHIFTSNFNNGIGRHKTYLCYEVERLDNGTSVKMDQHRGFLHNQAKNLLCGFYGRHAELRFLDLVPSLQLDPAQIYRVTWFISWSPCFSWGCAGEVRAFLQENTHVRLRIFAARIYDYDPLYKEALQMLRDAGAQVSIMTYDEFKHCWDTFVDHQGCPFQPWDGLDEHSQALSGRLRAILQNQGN
APOBEC3A confirm: APOBEC3A (human) deaminase inhibition, confirmed; hit rate 63% among 1,400; inhibition, % at 20 µM; AID 493151; recombinant A3A, ssDNA deaminase UDG fluorescence assay; shares compounds with APOBEC3A inh;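 active means inhibition reaching a set limit, 80% of the first screen's cutoff, at 20 µM in any replicate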;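 further: plate controls were DMSO wells with A3A for no effect and wells lacking A3A enzyme for full effect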
UDG ctr A3A: counter-screen for APOBEC3A inhibitors: UDG; shares compounds with APOBEC3A inh; UDG counterscreen, FAM/TAMRA uracil oligo fluorescence; inhibition, % at 20 µM; 1,000 tested, under 10 active; call rule not given here
Starred values were filed as active, the others as inactive; . = no result shown.

SMILES | FN deposition inh | ABHD5-PLIN5 inh | APOBEC3G inh | APOBEC3A inh | APOBEC3A confirm | UDG ctr A3A
Cc1ccccc1/C=C/c1cc[n+](C)cc1 | 7 | 3 | 19 | 59* | 73* | -3
COc1cc(/C=C2\CCC/C(=C\c3ccc(O)c(OC)c3)C2=O)ccc1O | 11 | 10 | 1 | 4 | . | .
CCCCc1c(C)nc2ccc(OC)cc2c1SCCC(=O)O | -1 | 1 | 6 | 42* | 27 | .
COc1ccc(CCCc2nnc(SCC(=O)Nc3ccc(C)c(C)c3)o2)cc1 | 9 | 4 | 27 | 50* | 72* | 4
O=C(NC1CCCc2ccccc21)c1cc(Cl)ccn1 (configuration not stated) | 2 | -8 | 12 | 62* | 30 | .
CCOC(=O)C1CCN(C(=O)Cc2cccc3ccccc23)CC1 | . | 1 | 6 | 40* | 58* | 1
O=C(Nc1cc2c(cc1Br)OCCCO2)c1ccccc1 | -2 | -3 | 2 | 55* | 1 | .
COc1ccccc1N1C(=N)S/C(=C\c2ccc(-c3ccccc3C(=O)O)o2)C1=O | -5 | 12 | 28 | 44* | 32* | -2
CCC(=O)N(C)C[C@@H]1Oc2ncc(-c3ccccc3OC)cc2C(=O)N([C@H](C)CO)C[C@@H]1C | 3 | . | . | . | . | .
CC(=O)Nc1cccc2c1O[C@H](CN(C)C(C)=O)[C@@H](C)CN(C)C2=O | -3 | . | . | . | . | .
COc1cccc(NC(=O)Cc2ccccc2)c1 | 1 | 0 | -12 | -6 | . | .
O=C(CCc1ccccc1)Nc1ncn[nH]1 | . | 6 | -7 | 94* | 7 | 3
O=C(O)c1cc2nc(-c3ccc(F)cc3)cc(C(F)(F)F)n2n1 | . | 4 | -6 | 4 | . | .
O=C1c2ccccc2C(=O)N1CCSc1ncn[nH]1 | 3 | 0 | -5 | -3 | . | .
O=C(O)C[C@@H]1C=C[C@@H](NC(=O)CCN2CCCCC2)[C@H](CO)O1 | 7 | . | . | . | . | .
CCC1S/C(=N/C(=O)NC2CCCCC2)NC1=O (configuration not stated) | 6 | -4 | -1 | -2 | . | .
CN(CC(=O)Nc1c(Cl)cccc1Cl)C(=O)c1cccc(-n2cccc2)c1 | 0 | 3 | 18 | 71* | 53* | -2
O=C(CN1CCN(C(c2ccccc2)c2ccccc2)CC1)N1CCOCC1 | . | 0 | -2 | -5 | . | .
Cc1ccc2nc(NNC(=O)c3ccc4c(c3)OCCO4)sc2c1 | -2 | -10 | -12 | -4 | . | .
Cc1ccc(OCC(=O)Nc2ccc(S(=O)(=O)N(C)C3CCN(C)CC3)cc2)c(C)c1 | . | -1 | 16 | 43* | 55* | -3
O=c1[nH]c(SCc2nc3ccccc3c(=O)n2-c2ccccc2)nc2ccccc12 | -5 | -5 | 0 | 2 | . | .
Cc1cccc(/C=N/n2c(-c3ccccc3)n[nH]c2=S)c1O | -7 | -2 | 28 | -5 | . | .
Cc1cccc(C)c1NC(=O)CSc1nnc(NC(=O)c2ccccc2C(=O)O)s1 | -3 | -5 | 17 | 64* | 17 | .
COc1cc(OC)cc(-c2nnc(SCC(=O)N(C(C)C)C(C)C)o2)c1 | . | 5 | -3 | 90* | 0 | 0
C[C@@H]1CN([C@H](C)CO)C(=O)c2cccc(NS(C)(=O)=O)c2O[C@H]1CN(C)C(=O)Nc1ccccc1 | -5 | . | . | . | . | .
SMILES | FN deposition inh | ABHD5-PLIN5 inh | APOBEC3G inh | APOBEC3A inh | APOBEC3A confirm | UDG ctr A3A
C=CCNC(=O)c1ccccc1NC(=O)C1CCN(S(=O)(=O)c2ccc(SC)cc2)CC1 | 0 | -3 | 12 | 44* | 60* | -3
O=C(/C=C\c1ccccc1)Nc1ccc(NC(=O)c2ccco2)cc1 | 2 | 6 | -5 | -2 | . | .
C=CCn1cccc(C(=O)Nc2ccc(OC)c(OC)c2)c1=O | 2 | -5 | 0 | 0 | . | .
COc1ccccc1-c1cnc2c(c1)C(=O)N([C@H](C)CO)C[C@@H](C)[C@H](CN(C)Cc1cccnc1)O2 | -1 | . | . | . | . | .
C[C@H](CO)N1C[C@H](C)[C@H](CN(C)Cc2ccc(O)cc2)OCc2cnnn2CCCC1=O | -5 | . | . | . | . | .
C[n+]1cn(CC(O)COCc2ccccc2)c2ccccc21 (configuration not stated) | 3 | 2 | 13 | 56* | 77* | 4
C=CCn1c(SCC(=O)N2CCCC2)nc2scc(-c3cccs3)c2c1=O | -1 | -2 | 0 | 0 | . | .
CCN1CCN(c2ccc(NC(=O)c3cc4ccccc4cc3OC)cc2C)CC1 | 1 | 16 | 7 | 41* | 73* | -4
COCC(=O)Nc1ccc2c(c1)OC[C@@H](C)N(C(=O)c1ccccn1)C[C@H](C)[C@@H](OC)CN(C)C2=O | -11 | . | . | . | . | .
O=C(NCc1ccccc1CN1CCCCC1)c1ccccc1N1CCCC1=O | 11 | 0 | 14 | 57* | 61* | -3
CCn1c(-c2ccccc2Cl)nn(CC(=O)Nc2ccccc2C)c1=S | . | -3 | 13 | 66* | 24 | .
CC1CC(C)(C)OC(C[N+]2(C)CCCCC2)O1 (configuration not stated) | 14 | -12 | 20 | 49* | 77* | 3
N#C/C(=C/c1ccccc1OCc1ccc(F)cc1)c1ccc(C(=O)O)cc1 | -4 | -3 | 6 | 67* | 8 | .
CC(=O)N1CC[C@@H]2[C@H]1c1cc(-c3ccccc3)ccc1N(C)[C@H]2CO | 4 | . | . | . | . | .
COc1ccc(C(CC(=O)N2CCCC(C)C2)c2c(OC)cc(OC)c3ccc(=O)oc23)cc1 (configuration not stated) | 2 | 6 | -5 | 3 | . | .
O=c1oc(/C=C/c2ccc([N+](=O)[O-])s2)nc2ccccc12 | . | 8 | 4 | 43* | 33* | .
CC1CCN(Cc2c(O)ccc3c2O/C(=C\c2ccco2)C3=O)CC1 | . | 7 | 4 | 97* | 36* | -5
COCc1cc(C)nc(Sc2nc3c(c(=O)n(C)c(=O)n3C)n2C)c1C#N | 1 | 1 | 13 | 50* | 44* | -3
O=C(CN1C(=O)S/C(=C/c2ccccn2)C1=O)N1CCOCC1 | -6 | -1 | 3 | 57* | 2 | .
CC(=O)Oc1cccc2c1C(=O)c1c(OC(C)=O)cc(C(=O)O)cc1C2=O | . | 4 | 37 | 4 | . | .
CCC(=O)N1C[C@@H](C)[C@H](OC)CN(C)C(=O)c2cc(NS(=O)(=O)CC)ccc2OC[C@@H]1C | -8 | . | . | . | . | .
CC[C@H]1CC=CC[C@H](C)Oc2ccccc2C(=O)N(C)[C@@H](C(C)C)C(=O)N1 (mixture of isomers) | -1 | . | . | . | . | .
